Measured values reported in ChEMBL document CHEMBL1137730, “Synthesis and antiparasitic and antifungal evaluation of 2'-arylsubstituted-1H,1'H-[2,5']bisbenzimidazolyl-5-carboxamidines” (Eur J Med Chem, 2009).
Converted amounts (≈) assume the structure as drawn.

Columns and labels:
Candida albicans = experiment: Antifungal activity against Candida albicans ATCC 10231 by macro-broth dilution method; format: functional
How it was run: (§1)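 Macro-broth (tube) dilution; compounds and reference drugs dissolved in water or 40% DMSO-water as 400 µg/mL stock, brought to 100 µg/mL in the first tube by 4-fold dilution with culture medium and fungal suspension. Result reported as MIC.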

Leishmania donovani [1] = experiment: Antiparasitic activity against Leishmania donovani MHOM-ET/67/L82 at 0.81 ug/ml; format: functional
L6 = experiment: Cytotoxicity against rat L6 cells by alamar blue assay; format: cell-based
How it was run: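 Rat L-6 myoblasts in culture; viability read by Alamar Blue.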

Trypanosoma cruzi [2] = experiment: Antiparasitic activity against Trypanosoma cruzi Tulahuen C4 containing lacz gene at 4.85 ug/ml; format: functional; settings: Tulahen C4
Leishmania donovani [3] = experiment: Antiparasitic activity against Leishmania donovani MHOM-ET/67/L82 at 4.85 ug/ml; format: functional
[4] = test system: Trypanosoma brucei rhodesiense; experiment: Antiparasitic activity against Trypanosoma brucei rhodesiense STIB900; format: functional, organism-based
Pichia kudriavzevii = experiment: Antifungal activity against Candida krusei ATCC 6258 by macro-broth dilution method; format: functional; how it was run: as §1
Plasmodium falciparum = experiment: Antiparasitic activity against Plasmodium falciparum K1; format: functional, organism-based
Trypanosoma cruzi [5] = experiment: Antiparasitic activity against Trypanosoma cruzi Tulahuen C4 containing lacz gene at 0.81 ug/ml; format: functional; settings: Tulahen C4

| SMILES | MIC (Candida albicans) | IC50 [4] | MIC (Pichia kudriavzevii) | IC50 (Plasmodium falciparum) | inhibition at 0.81 µg/mL (Leishmania donovani [1]) | IC50 (L6) | inhibition at 4.85 µg/mL (Trypanosoma cruzi [2]) | inhibition at 4.85 µg/mL (Leishmania donovani [3]) | inhibition at 0.81 µg/mL (Trypanosoma cruzi [5]) |
| --- | --- | --- | --- | --- | --- | --- | --- | --- | --- |
| N=C(N)c1ccc2[nH]c(-c3ccc4nc(-c5ccccc5Oc5ccc(Cl)cc5)[nH]c4c3)nc2c1 | 50 µg/mL (≈ 104 µM) |  | 50 µg/mL (≈ 104 µM) | 0.193 µg/mL (≈ 0.403 µM) | ≤ 50% | > 90 µg/mL | ≤ 70% | ≤ 70% | ≤ 50% |
| N=C(N)c1ccc2[nH]c(-c3ccc4nc(-c5ccc(F)c(F)c5)[nH]c4c3)nc2c1 | 25 µg/mL (≈ 64.4 µM) | 0.33 µg/mL (≈ 0.85 µM) | 25 µg/mL (≈ 64.4 µM) | 0.015 µg/mL (≈ 0.0386 µM) | ≤ 50% | 29.8 µg/mL (≈ 76.7 µM) | ≤ 70% | ≤ 70% | ≤ 50% |
| N=C(N)c1ccc2[nH]c(-c3ccc4nc(-c5ccc(F)cc5)[nH]c4c3)nc2c1 | 25 µg/mL (≈ 67.5 µM) | 0.04 µg/mL (≈ 0.108 µM) | 12.5 µg/mL (≈ 33.7 µM) | 0.01 µg/mL (≈ 0.027 µM) | ≤ 50% | 2.48 µg/mL (≈ 6.7 µM) | ≤ 70% | ≤ 70% | ≤ 50% |
| N=C(N)c1ccc2[nH]c(-c3ccc4nc(-c5cc(C(F)(F)F)ccc5Cl)[nH]c4c3)nc2c1 |  |  |  | 0.064 µg/mL (≈ 0.141 µM) | ≤ 50% | 31.8 µg/mL (≈ 69.9 µM) | ≤ 70% | ≤ 70% | ≤ 50% |
| N=C(N)c1ccc2[nH]c(-c3ccc4nc(-c5cc(C(F)(F)F)cc(C(F)(F)F)c5)[nH]c4c3)nc2c1 | 50 µg/mL (≈ 102 µM) |  | 25 µg/mL (≈ 51.2 µM) | 0.63 µg/mL (≈ 1.29 µM) | ≤ 50% | 76.8 µg/mL (≈ 157 µM) | ≤ 70% | ≤ 70% | ≤ 50% |

The remaining compounds from weak to strong by MIC (Candida albicans), led by results:

| MIC (Candida albicans) | IC50 [4] | MIC (Pichia kudriavzevii) | IC50 (Plasmodium falciparum) | SMILES | inhibition at 0.81 µg/mL (Leishmania donovani [1]) | IC50 (L6) | inhibition at 4.85 µg/mL (Trypanosoma cruzi [2]) | inhibition at 4.85 µg/mL (Leishmania donovani [3]) | inhibition at 0.81 µg/mL (Trypanosoma cruzi [5]) |
| --- | --- | --- | --- | --- | --- | --- | --- | --- | --- |
| 25 µg/mL (≈ 44.3 µM) | 1.06 µg/mL (≈ 1.88 µM) | 50 µg/mL (≈ 88.6 µM) | 0.061 µg/mL (≈ 0.108 µM) | N=C(N)c1ccc2[nH]c(-c3ccc4nc(-c5ccc(OCc6ccccc6)c(OCc6ccccc6)c5)[nH]c4c3)nc2c1 | ≤ 50% | > 90 µg/mL | ≤ 70% | ≤ 70% | ≤ 50% |
| 12.5 µg/mL (≈ 33.7 µM) | 0.08 µg/mL (≈ 0.216 µM) | 12.5 µg/mL (≈ 33.7 µM) | 0.007 µg/mL (≈ 0.0189 µM) | N=C(N)c1ccc2[nH]c(-c3ccc4nc(-c5ccccc5F)[nH]c4c3)nc2c1 | ≤ 50% | 26.8 µg/mL (≈ 72.4 µM) | ≤ 70% | ≤ 70% | ≤ 50% |
| 6.25 µg/mL (≈ 15.5 µM) | 0.389 µg/mL (≈ 0.967 µM) | 25 µg/mL (≈ 62.1 µM) | 0.016 µg/mL (≈ 0.0398 µM) | N=C(N)c1ccc2[nH]c(-c3ccc4nc(-c5ccc6ccccc6c5)[nH]c4c3)nc2c1 | ≤ 50% | 34.7 µg/mL (≈ 86.2 µM) | ≤ 70% | ≤ 70% | ≤ 50% |
| 3.12 µg/mL (≈ 7.35 µM) |  | 6.25 µg/mL (≈ 14.7 µM) | 0.211 µg/mL (≈ 0.497 µM) | CC(C)(C)c1cccc(-c2nc3ccc(-c4nc5cc(C(=N)N)ccc5[nH]4)cc3[nH]2)c1O | ≤ 50% | 13.4 µg/mL (≈ 31.6 µM) | ≤ 70% | ≤ 70% | ≤ 50% |
| 1.56 µg/mL (≈ 3.82 µM) | 1.06 µg/mL (≈ 2.59 µM) | 12.5 µg/mL (≈ 30.6 µM) | 0.031 µg/mL (≈ 0.0759 µM) | CC(C)(C)c1ccc(-c2nc3ccc(-c4nc5cc(C(=N)N)ccc5[nH]4)cc3[nH]2)cc1 | ≤ 50% | 13 µg/mL (≈ 31.8 µM) | ≤ 70% | ≤ 70% | ≤ 50% |
| 0.78 µg/mL (≈ 2.12 µM) | 0.017 µg/mL (≈ 0.0461 µM) |  | 0.013 µg/mL (≈ 0.0353 µM) | N=C(N)c1ccc2[nH]c(-c3ccc4nc(-c5ccc(O)cc5)[nH]c4c3)nc2c1 |  | 4.2 µg/mL (≈ 11.4 µM) |  |  |  |
